Measured values: ChEMBL document CHEMBL1143918, “Novel coumarin glycoside and phenethyl vanillate from Notopterygium forbesii and their binding affinities for opioid and dopamine receptors” (Bioorg Med Chem, 2008)

Experiments:
Type in all cases: cell-based
[1] = biological target: Kappa-type opioid receptor (Homo sapiens, UniProt P41145); experiment: Displacement of [3H]diprenorphine from human kappa opioid receptor expressed in CHO cells
Summary of the method: (§1)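 Competitive inhibition of [3H]diprenorphine binding to human KOR, rat MOR or mouse DOR stably expressed in CHO cells. Compounds screened at 10 μM; those displacing >50% were tested over a concentration range and Ki calculated from competitive inhibition curves.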

[2] = biological target: Mu-type opioid receptor (Rattus norvegicus, UniProt P33535); experiment: Displacement of [3H]diprenorphine from rat mu opioid receptor expressed in CHO cells; summary of the method: as §1
Mu-type opioid receptor, sequence (P33535 whole entry): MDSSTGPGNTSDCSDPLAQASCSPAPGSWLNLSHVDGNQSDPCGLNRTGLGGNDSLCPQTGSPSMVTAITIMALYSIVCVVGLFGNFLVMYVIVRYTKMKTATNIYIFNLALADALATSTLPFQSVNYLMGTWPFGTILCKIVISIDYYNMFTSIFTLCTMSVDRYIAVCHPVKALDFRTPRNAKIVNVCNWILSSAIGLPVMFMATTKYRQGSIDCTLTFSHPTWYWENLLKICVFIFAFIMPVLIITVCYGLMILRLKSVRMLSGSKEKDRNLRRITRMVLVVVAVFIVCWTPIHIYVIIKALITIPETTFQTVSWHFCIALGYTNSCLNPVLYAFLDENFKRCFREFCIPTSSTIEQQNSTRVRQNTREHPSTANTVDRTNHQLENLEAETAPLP

[3] = biological target: D(1A) dopamine receptor (Rattus norvegicus) (UniProt P18901); experiment: Displacement of [3H]SCH-23390 from rat HA-tagged D1 dopamine receptor expressed in CHO cells at 10 uM
D(1A) dopamine receptor (Rattus norvegicus), sequence (P18901 whole entry): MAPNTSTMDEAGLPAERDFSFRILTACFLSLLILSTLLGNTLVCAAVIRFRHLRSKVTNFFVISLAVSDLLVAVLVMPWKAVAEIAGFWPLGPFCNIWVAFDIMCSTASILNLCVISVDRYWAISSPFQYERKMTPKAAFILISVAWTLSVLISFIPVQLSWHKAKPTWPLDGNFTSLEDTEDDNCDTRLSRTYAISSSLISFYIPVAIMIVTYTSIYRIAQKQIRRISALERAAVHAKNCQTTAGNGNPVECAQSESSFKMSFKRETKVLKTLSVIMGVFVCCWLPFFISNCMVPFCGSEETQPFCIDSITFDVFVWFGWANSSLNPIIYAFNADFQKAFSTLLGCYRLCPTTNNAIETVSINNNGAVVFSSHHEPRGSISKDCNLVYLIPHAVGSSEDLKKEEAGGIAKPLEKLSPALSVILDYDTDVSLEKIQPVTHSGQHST
Summary of the method: (§2)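 Membranes from CHO cells stably expressing HA-tagged rat D1 receptor; cells grown in DMEM/F12 with 10% fetal calf serum and hygromycin B at 37°C, 5% CO2. Binding: 0.2 nM [3H]SCH23390 in 50 mM Tris-HCl, 1 mM EGTA, pH 7.4, room temperature, 1 h, duplicate. Fluphenazine (10 μM) defined nonspecific binding. Screened at 10 μM; compounds displacing >50% taken to Ki from competition curves.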

[4] = biological target: D(1A) dopamine receptor (Rattus norvegicus, UniProt P18901); experiment: Displacement of [3H]SCH-23390 from rat HA-tagged D1 dopamine receptor expressed in CHO cells; summary of the method: as §2
D(1A) dopamine receptor, sequence (P18901 whole entry): as above

[5] = biological target: Delta-type opioid receptor (Mus musculus, UniProt P32300); experiment: Displacement of [3H]diprenorphine from mouse delta opioid receptor expressed in CHO cells; summary of the method: as §1
Delta-type opioid receptor, sequence (P32300 whole entry): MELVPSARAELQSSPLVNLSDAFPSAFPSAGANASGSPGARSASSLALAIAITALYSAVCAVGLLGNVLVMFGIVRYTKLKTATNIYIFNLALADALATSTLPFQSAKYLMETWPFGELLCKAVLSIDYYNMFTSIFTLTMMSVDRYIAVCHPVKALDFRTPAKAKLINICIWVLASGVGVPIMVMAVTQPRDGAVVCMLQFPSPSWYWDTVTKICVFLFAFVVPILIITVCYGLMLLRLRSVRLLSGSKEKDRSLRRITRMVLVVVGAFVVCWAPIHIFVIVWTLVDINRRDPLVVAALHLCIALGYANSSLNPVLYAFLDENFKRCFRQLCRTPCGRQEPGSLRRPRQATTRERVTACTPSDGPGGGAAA

Kappa-type opioid receptor, sequence (P41145 whole entry): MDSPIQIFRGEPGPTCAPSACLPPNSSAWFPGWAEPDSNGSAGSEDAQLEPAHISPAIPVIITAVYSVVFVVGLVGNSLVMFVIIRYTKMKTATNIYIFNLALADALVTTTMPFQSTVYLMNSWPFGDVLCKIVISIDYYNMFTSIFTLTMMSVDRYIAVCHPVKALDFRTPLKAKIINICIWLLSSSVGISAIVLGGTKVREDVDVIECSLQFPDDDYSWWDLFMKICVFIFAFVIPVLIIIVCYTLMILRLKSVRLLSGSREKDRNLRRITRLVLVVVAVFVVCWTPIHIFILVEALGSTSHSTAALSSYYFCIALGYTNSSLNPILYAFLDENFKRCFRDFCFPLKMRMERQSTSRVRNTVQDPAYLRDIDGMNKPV

Compound: CC(C)=CC(O)C/C(C)=C/COc1c2ccoc2cc2oc(=O)ccc12 (centres undefined) [NOTOPTEROL]
- Ki [1]: > 10000 nM
- Ki [2]: > 10000 nM
- Activity [3]: > 50%
- Ki [4]: 1420 nM
- Ki [5]: > 10000 nM

Compound: C=C[C@@H](O)C#CC#C[C@@H](O)/C=C\CCCCCCC [FALCARINDIOL]
- Ki [1]: 2510 nM
- Ki [2]: 1130 nM
- Activity [3]: > 50%
- Ki [4]: 192 nM
- Ki [5]: 1100 nM

Compound: CC(C)=CC(O)C/C(C)=C/COc1ccc2ccc(=O)oc2c1 (centres undefined) [ANISOCOUMARIN H]
- Ki [1]: 2600 nM
- Ki [2]: > 10000 nM
- Ki [4]: > 10000 nM
- Ki [5]: > 10000 nM
